Test [1] has as its target T1, Cholinesterase (Equus caballus, UniProt P81908). Kind of test: Inhibition of equine serum BuChE using butyrylthiocholine chloride as substrate preincubated for 15 mins followed by substrate addition and measured after 4 mins by Ellman's method. The class given is cell-free. For orientation: Ellman's reagent forms a yellow product with free thiols.
In test [2] the target is Cholinesterase (Equus caballus) (UniProt P81908). Kind of test: Inhibition of equine serum BuChE at 10 uM using butyrylthiocholine chloride as substrate preincubated for 15 mins followed by substrate addition and measured after 4 mins by Ellman's method. The class given is cell-free. The note with it: time 19.0 min.
Test [3] has the same target. The experiment in a line: Inhibition of equine serum BuChE at 100 uM using butyrylthiocholine chloride as substrate preincubated for 15 mins followed by substrate addition and measured after 4 mins by Ellman's method. The class given is cell-free.
Test [4] concerns the target Acetylcholinesterase (Electrophorus electricus, UniProt O42275). Kind of test: Inhibition of Electrophorus electricus AChE using acetylthiocholine iodide as substrate preincubated for 15 mins followed by substrate addition and measured after 4 mins by Ellman's method.
The target in test [5] is Acetylcholinesterase (Electrophorus electricus) (UniProt O42275). The experiment in a line: Inhibition of Electrophorus electricus AChE at 100 uM using acetylthiocholine iodide as substrate preincubated for 15 mins followed by substrate addition and measured after 4 mins by Ellman's method. The note with it: time 19.0 min.
Test [6] concerns the target T1, Cholinesterase. The experiment in a line: Non-Competitive inhibition of equine serum BuChE using varying concentrations of butyrylthiocholine iodide as substrate by Lineweaver-burk plot analysis. The class given is cell-free. The method, boiled down:
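Equine serum BuChE kinetics by the Ellman read-out with butyrylthiocholine at 0.025–2.0 mM. Run without inhibitor and with inhibitor at 0.5 and 1.0 µM. Reciprocal initial rate was plotted against reciprocal substrate concentration (Lineweaver-Burk) to assign the inhibition mode.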

SMILES strings stand for the structures.

A word on the IC50: it is the concentration needed to halve the response being measured. A low value points to greater potency. Usually inhibition stands for the drop in the measured response relative to a control, in per cent. A word on the Ki: it is the equilibrium dissociation constant of an inhibitor or competing ligand from its target. Read a high Ki as a looser hold on the target.

Sequence of Cholinesterase (Equus caballus) (P81908 whole entry): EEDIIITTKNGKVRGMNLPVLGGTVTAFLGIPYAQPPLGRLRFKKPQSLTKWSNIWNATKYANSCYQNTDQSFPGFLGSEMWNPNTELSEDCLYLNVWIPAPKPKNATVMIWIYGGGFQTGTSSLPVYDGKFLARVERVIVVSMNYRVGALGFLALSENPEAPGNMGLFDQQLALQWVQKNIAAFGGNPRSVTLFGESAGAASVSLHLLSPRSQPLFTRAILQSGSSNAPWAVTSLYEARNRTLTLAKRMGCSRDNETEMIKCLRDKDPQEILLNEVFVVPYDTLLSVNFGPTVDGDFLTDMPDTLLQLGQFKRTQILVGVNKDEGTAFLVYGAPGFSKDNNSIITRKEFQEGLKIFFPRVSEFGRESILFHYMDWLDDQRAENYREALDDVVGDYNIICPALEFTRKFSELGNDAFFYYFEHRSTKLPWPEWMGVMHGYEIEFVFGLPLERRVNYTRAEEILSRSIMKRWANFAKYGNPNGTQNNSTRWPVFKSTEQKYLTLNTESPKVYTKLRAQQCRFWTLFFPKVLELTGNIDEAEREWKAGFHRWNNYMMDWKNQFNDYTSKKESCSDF
T1 sequence (P81908 whole entry): as above
Sequence of Acetylcholinesterase (Electrophorus electricus) (O42275 24-633 limits assumed): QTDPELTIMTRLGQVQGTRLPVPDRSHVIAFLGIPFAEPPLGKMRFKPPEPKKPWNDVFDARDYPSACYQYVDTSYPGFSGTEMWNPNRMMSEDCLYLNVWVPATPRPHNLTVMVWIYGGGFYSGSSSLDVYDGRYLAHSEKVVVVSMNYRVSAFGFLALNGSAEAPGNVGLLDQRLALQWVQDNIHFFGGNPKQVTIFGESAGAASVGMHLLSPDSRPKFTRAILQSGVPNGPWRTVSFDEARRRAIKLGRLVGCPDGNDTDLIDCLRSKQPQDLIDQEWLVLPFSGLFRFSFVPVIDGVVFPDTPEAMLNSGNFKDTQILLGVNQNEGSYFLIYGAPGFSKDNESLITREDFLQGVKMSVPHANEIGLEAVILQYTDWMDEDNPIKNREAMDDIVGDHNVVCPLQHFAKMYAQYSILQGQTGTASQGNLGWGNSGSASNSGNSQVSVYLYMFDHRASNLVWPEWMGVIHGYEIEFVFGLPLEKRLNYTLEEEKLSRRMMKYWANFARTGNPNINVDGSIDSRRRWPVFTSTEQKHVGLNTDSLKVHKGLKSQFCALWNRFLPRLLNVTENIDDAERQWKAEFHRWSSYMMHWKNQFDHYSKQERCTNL
Sequence of Acetylcholinesterase (O42275 whole entry): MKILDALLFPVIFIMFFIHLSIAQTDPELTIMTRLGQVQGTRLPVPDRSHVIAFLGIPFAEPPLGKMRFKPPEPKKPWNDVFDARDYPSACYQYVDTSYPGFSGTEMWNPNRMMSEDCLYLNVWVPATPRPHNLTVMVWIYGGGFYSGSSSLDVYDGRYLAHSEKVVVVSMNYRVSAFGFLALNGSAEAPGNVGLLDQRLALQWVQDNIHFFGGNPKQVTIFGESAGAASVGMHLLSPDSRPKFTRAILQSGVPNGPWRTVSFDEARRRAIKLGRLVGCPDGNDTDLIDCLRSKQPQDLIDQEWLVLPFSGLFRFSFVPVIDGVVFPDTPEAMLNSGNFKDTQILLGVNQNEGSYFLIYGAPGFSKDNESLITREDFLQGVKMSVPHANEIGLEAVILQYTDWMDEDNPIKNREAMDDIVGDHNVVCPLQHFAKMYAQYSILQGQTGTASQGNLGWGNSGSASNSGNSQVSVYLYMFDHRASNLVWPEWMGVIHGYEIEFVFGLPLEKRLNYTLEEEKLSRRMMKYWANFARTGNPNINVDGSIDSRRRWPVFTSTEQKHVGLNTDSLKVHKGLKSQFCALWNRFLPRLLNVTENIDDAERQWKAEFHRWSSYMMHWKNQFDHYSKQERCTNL

Regarding `CN(C)C(=O)Oc1ccc(/C=N/NC(=O)c2ccc(O)cc2)cc1`, the IC50 in test [1] and in test [4] was > 100 µM each time. In addition, the inhibition in test [2] was determined as 10.4%; in test [3] it was 31%; in test [5] it was 11.7%.

As for `COc1ccc(C(=O)N/N=C/c2ccccc2OC(=O)N(C)C)cc1OC`, the values for the IC50 in test [1] and in test [4] were 0.31 µM and > 100 µM, respectively. Also, the figures for the inhibition in test [2], in test [3] and in test [5] were 62.1%, 74% and 21.9%, respectively.

On to `COc1ccc(C(=O)N/N=C/c2ccc(OC(=O)N(C)C)c(OC)c2)cc1OC`, for which the IC50 is 2.07 µM in test [1] and > 100 µM in test [4]. In addition, the inhibition in test [2] stood at 74.8%; in test [3] it was 78.5%; in test [5] it was 24.7%.

As for `CN(C)C(=O)Oc1ccc(/C=N/NC(=O)c2cccc(O)c2)cc1`, the IC50 in test [1] was 29.3 µM; in test [4], > 100 µM. In addition, the values for the inhibition in test [2], in test [3] and in test [5] were 42.1%, 75.2% and 9.65%, respectively.

`COc1ccc(C(=O)N/N=C/c2ccc(OC(=O)N(C)C)cc2)cc1OC`: the half-maximal inhibitory concentration (IC50) in test [1] and in test [4] was > 100 µM throughout. Further, the inhibition was found to be 11.4% in test [2], 37.8% in test [3] and 28.3% in test [5].

On to `COc1cc(C(=O)N/N=C/c2ccc(OC(=O)N(C)C)cc2)ccc1O`, for which the figures for the 50% inhibitory concentration (IC50) in test [1] and in test [4] were 21.9 µM and > 100 µM, respectively. Further, the inhibition in test [2] is 44.6%; in test [3], 63.9%; in test [5], 20.1%.

For the molecule `COc1cc(/C=N/NC(=O)c2ccc(O)cc2)ccc1OC(=O)N(C)C`, the values for the IC50 in test [1] and in test [4] were 0.94 µM and > 100 µM, respectively. Further, the inhibition in test [2] came to 68.4%; in test [3], 73.4%; in test [5] it was 23.6%.

In test [6], `COc1cc(C(=O)N/N=C/c2ccccc2OC(=O)N(C)C)ccc1O` displayed a Ki of 97 µM. The IC50 was 0.07 µM in test [1] and > 100 µM in test [4]. The inhibition in test [2] was 73%; in test [3] it was 77.8%; in test [5] it was 24.9%.

As to `CN(C)C(=O)Oc1ccccc1/C=N/NC(=O)c1ccc(O)cc1`, the values for the IC50 in test [1] and in test [4] were 0.18 µM and > 100 µM, respectively. The inhibition was found to be 76.4% in test [2], 80.9% in test [3] and 11.1% in test [5].

Turning to `CN(C)C(=O)Oc1ccccc1/C=N/NC(=O)c1cccc(O)c1`, the IC50 in test [1] is 0.56 µM; in test [4], > 100 µM. The inhibition came to 74.9% in test [2], 82% in test [3] and 18.2% in test [5].

In the case of `COc1cc(/C=N/NC(=O)c2cccc(O)c2)ccc1OC(=O)N(C)C`, the values for the IC50 in test [1] and in test [4] were 7.65 µM and > 100 µM, respectively. The inhibition in test [2] is 50.1%; in test [3], 62.2%; in test [5], 19.9%.

Take `COc1cc(C(=O)N/N=C/c2ccc(OC(=O)N(C)C)c(OC)c2)ccc1O`: the IC50 in test [1] was 9.98 µM; in test [4] it was > 100 µM. Also, the figures for the inhibition in test [2], in test [3] and in test [5] were 57.3%, 49.7% and 29.2%, respectively.

Values taken from ChEMBL document CHEMBL4680346, “Novel arylcarbamate-N-acylhydrazones derivatives as promising BuChE inhibitors: Design, synthesis, molecular modeling and biological evaluation” (Bioorg Med Chem, 2021).
